# In the library only some 4.5% were active in any assay of this set; here they are far more common.
# PHOSPHO1 block – PubChem AID 1565; recombinant PHOSPHO1, absorbance phosphatase assay; 1.1% of 290,000 active; Phosphoethanolamine/phosphocholine phosphatase (Homo sapiens), Q8TCT1; inhibition, % at 13.3 µM; in the data active = inhibition above about 60%
# Target sequence (Q8TCT1 whole entry, looked up): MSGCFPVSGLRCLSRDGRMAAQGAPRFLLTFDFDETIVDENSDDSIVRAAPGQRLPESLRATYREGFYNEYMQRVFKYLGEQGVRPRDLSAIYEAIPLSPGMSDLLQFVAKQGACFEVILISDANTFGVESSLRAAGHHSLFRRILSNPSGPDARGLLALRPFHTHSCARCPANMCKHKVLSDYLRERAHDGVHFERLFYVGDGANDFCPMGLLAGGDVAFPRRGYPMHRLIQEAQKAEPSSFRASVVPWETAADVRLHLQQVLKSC
# MrgX1 allo act – positive allosteric modulators of MrgX1, primary screen, HEK293 cells, Fluo-4 calcium flux. AID 588675, 2011. B-score at 10 µM. 0.63% of 310,000 active. FDSS; hits give high values. Mas-related G-protein coupled receptor member X1 (Homo sapiens), Q96LB2;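 active = plate-corrected calcium response at least 3 library SD above typical, normal starting fluorescence, not activating the receptor alone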;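 note: compound read alongside a low EC10 to EC30 dose of BAM8-22 agonist; peak minus trough fluorescence over baseline measured at the second addition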
# RGS4 block – RGS4 inhibitors, primary screen, cell-based, HEK293 M3R inducible RGS4, calcium flux; AID 463165, 2010; Fluo-4 calcium flux; hits give high values; triggered by carbachol at its EC20; B-score at 10 µM; 0.45% of 310,000 active;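 active = B-score, a plate-corrected calcium signal, over three deviations above library mean, with baseline fluorescence within five deviations of library mean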;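 note: RGS4 expression induced by doxycycline in cells with stable M3 receptor; B-score is computed from the integrated fluorescence ratio over baseline after carbachol; higher B-score means a larger calcium signal and so more RGS4 inhibition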
# Target sequence (P49798 whole entry, looked up): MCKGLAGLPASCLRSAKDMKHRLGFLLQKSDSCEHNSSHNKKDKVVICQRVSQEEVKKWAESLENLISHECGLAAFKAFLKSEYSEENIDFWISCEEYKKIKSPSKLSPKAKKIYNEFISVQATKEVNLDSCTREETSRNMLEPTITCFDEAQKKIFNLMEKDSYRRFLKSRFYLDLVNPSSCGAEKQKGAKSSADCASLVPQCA
# MrgX1 antagonist – antagonists of human MrgX1 receptor, primary screen, HEK293 cells, Fluo-4 calcium flux. Mas-related G-protein coupled receptor member X1 (Homo sapiens), Q96LB2. BAM8-22 antagonism; hits give low values. B-score at 10 µM. 1.3% of 310,000 active. AID 588676, 2011;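 active = calcium-response B-score plate-corrected more than 3 library SD below zero, starting fluorescence within 5 deviations, no agonist response on first addition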;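 note: peak minus trough fluorescence over baseline after final BAM8-22 challenge near maximal dose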
# MrgX1 agonist – agonists of human MrgX1 receptor, primary screen, HEK293 cells, Fluo-4 calcium flux. Mas-related G-protein coupled receptor member X1 (Homo sapiens), Q96LB2. Fluo-4 calcium fluorescence, agonist mode; hits give high values. B-score at 10 µM. 0.44% of 310,000 active;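 active = calcium response B-score plate-corrected fluorescence ratio at least 3 library SD, with starting fluorescence B-score inside 5 SD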
#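 Material: MrgX1-expressing HEK293 cells; input: 15,000 cells per well; doses: test compound given as first of three sequential additions; schedule: overnight plating before 1 h dye loading; technique: Fluo-4 NW calcium-flux fluorescence, kinetic read; evaluation: baseline-normalised fluorescence change ratio, B-scored; control set: plate-wise positive and negative controls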
# RGS4 act – RGS4 potentiators or activators, primary screen, cell-based, HEK293 M3R inducible RGS4, calcium flux; carbachol calcium flux Fluo4; hits give low values; B-score at 10 µM; 0.92% of 310,000 active;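 active = B-score of the integrated calcium signal more than 4 SD below the library mean, with starting fluorescence not abnormally high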;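 note: negative B-score means reduced calcium response which marks RGS4 activation or potentiation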
#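 System – HEK293 FlpIn-TREx cells, stable M3R, doxycycline-inducible RGS4 · Reagent – ECmax carbachol challenge · Times – compound preincubation 20 min at room temperature before agonist · Technique – Fluo4 fluorescence kinetic imaging of calcium · Measure – B score of integrated Fluo4 ratio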
# RGS4 inh valid – enhanced carbachol calcium response, M3R/RGS4 cells, RGS4 inhibitor project, cell-based, validation screen, HEK293 M3R/RGS4, calcium flux; shares compounds with RGS4 block; carbachol calcium Fluo-4 fluorescence; carbachol added at its EC20; 0 = buffer wells, 100 = carbachol control; calcium response, % at 10 µM; 65% of 1,700 active; AID 492999, 2010;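 active = duplicate-averaged calcium response above the buffer-only control mean plus 5 SD of those controls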;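 note: integrated fluorescence ratio F max minus min over baseline F0; higher response in RGS4-induced cells means RGS4 inhibition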
# M3R Ca ctr – carbachol calcium response in non-induced M3R cells, confirmation, counter-screen for RGS4 inhibitor project, cell-based, HEK293 M3R; AID 493000, 2010; activity (percent), % at 10 µM; carbachol calcium Fluo-4; submaximal (EC20) carbachol stimulus; buffer wells 0%, carbachol control wells 100%; 20% of 1,900 active; shares compounds with RGS4 block; call rule not given here;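 note: RGS4 induction absent so cells express M3R without RGS4; higher means more calcium signal and flags a non-specific hit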
# RGS4 inh ctr2 – signal in non-induced cells without carbachol, RGS4 inhibitor counter-screen. shares compounds with RGS4 block. HEK293 M3R/RGS4 non-induced, Fluo-4 calcium, no carbachol; normalised: buffer wells 0%, carbachol wells 100%. calcium response (agonist-mode artifact), % at 10 µM. 22% of 1,900 active. AID 493001;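 active = duplicate-averaged calcium rise in uninduced cells above buffer wells' mean plus 5 SD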
# The depositor's hits bear a star; i = inactive; · = no result given.
SMILES,PHOSPHO1 block,MrgX1 allo act,RGS4 block,MrgX1 antagonist,MrgX1 agonist,RGS4 act,RGS4 inh valid,M3R Ca ctr,RGS4 inh ctr2
Nc1ccc(-c2cc(-c3cccc(N)c3)nc(-c3ccccc3)n2)cc1,26,i,i,i,i,i,i,i,i
COC(=O)c1cc(=O)n(CCc2ccc(OC)cc2)c(=Nc2ccc(F)c(Cl)c2)s1,-16,i,i,i,i,i,i,i,19%*
OC[C@H]1O[C@H](OC[C@H]2OC(O)[C@H](O)[C@@H](O)[C@@H]2O)[C@H](O)[C@@H](O)[C@@H]1O (stereo partly drawn),·,i,·,i,i,·,·,·,·
Cc1cc(Cl)nc2c(C(C)C)cccc12,-6,i,i,i,i,i,·,·,·
Cn1cc(Cl)cc(C(=O)Nc2ccccc2)c1=O,23,i,i,i,i,i,·,·,·
Cc1nc(/C=C/c2ccccc2)[nH]c(=O)c1-c1ccccc1,-9,i,i,i,i,i,·,·,·
CCOc1cc(/C=C2/NC(=O)N(CC(=O)Nc3cccc(C)c3)C2=O)ccc1O,-26,i,i,i,i,i,·,·,·
CCOC(=O)Nc1ccc2c(CN3CCC(C(=O)OC)CC3)cc(=O)oc2c1,·,i,4.9*,i,i,i,24%*,i,i
Nc1sc2c([n+]1CCCS(=O)(=O)[O-])CCCC2,27,i,i,i,i,i,·,·,·
O=Cc1c(Cl)nc2ccccn2c1=O,18,i,4.8*,i,i,i,22%*,i,i
COc1ccc(OC)c(NC(=O)CSc2ccccc2)c1,5,i,i,i,i,i,·,·,·
Cc1ccc(NS(=O)(=O)c2ccc(C(=O)N3CCC3)cc2)cc1,·,i,i,i,i,i,·,·,·
Cc1nccn1-c1c([N+](=O)[O-])c(=O)n(C)c2ccccc12,37,i,i,i,i,i,·,·,·
N#CCSc1nc(N)c(C#N)c(C2CCCCC2)c1C#N,15,i,5.1*,i,i,i,16%*,50%*,i
O=S(=O)(C/C(=C/CO)S(=O)(=O)c1ccccc1)c1ccccc1,18,i,10*,i,34*,i,38%*,36%*,16%*
COCCCn1c(-c2ccco2)nc2ccccc2c1=O,-7,i,i,i,i,i,·,·,·
O=Cc1ccc(-n2nncc2-c2ccc([N+](=O)[O-])cc2)cc1,1,i,7.4*,i,i,i,42%*,66%*,i
CNCCCOc1ccc(C(C)(C)c2ccccc2)cc1,28,·,i,·,·,i,·,·,·

# Bioassay records from PubChem.
